Assay results as given in ChEMBL document CHEMBL4330115, “Discovery of a new class of valosine containing protein (VCP/P97) inhibitors for the treatment of non-small cell lung cancer” (Bioorg Med Chem, 2019).
One block for each compound: values may come before it.

Legend:
[1] = molecular target: Transitional endoplasmic reticulum ATPase (Homo sapiens, UniProt P55072); test: Inhibition of human p97 using ATP as substrate after 60 mins by ADP-Glo assay
A549 = test: Antiproliferative activity against human A549 cells after 72 hrs by CCK-8 assay; assay type: functional, cell-based; details: A549, 72 h
[2] = Half life in human liver microsomes at 1 uM after 60 mins by LC-MS analysis; assay type: ADME, Microsome
[3] = Half life in mouse liver microsomes at 1 uM after 60 mins by LC-MS analysis; assay type: ADME, Microsome
[4] = Half life in rat liver microsomes at 1 uM after 60 mins by LC-MS analysis; assay type: ADME, Microsome
[5] = Half life in dog liver microsomes at 1 uM after 60 mins by LC-MS analysis; assay type: ADME, Canis lupus familiaris, Microsome
[6] = Half life in monkey liver microsomes at 1 uM after 60 mins by LC-MS analysis; assay type: ADME, Macaca mulatta, Microsome; details: rhesus monkey
[7] = Intrinsic clearance in human liver microsomes at 1 uM after 60 mins by LC-MS analysis; assay type: ADME, Microsome; details: 1 h
[8] = Intrinsic clearance in mouse liver microsomes at 1 uM after 60 mins by LC-MS analysis; assay type: ADME, Microsome; details: 1 h
[9] = Intrinsic clearance in rat liver microsomes at 1 uM after 60 mins by LC-MS analysis; assay type: ADME, Microsome; details: 1 h
[10] = Intrinsic clearance in dog liver microsomes at 1 uM after 60 mins by LC-MS analysis; assay type: ADME, Canis lupus familiaris, Microsome; details: 1 h
[11] = Intrinsic clearance in monkey liver microsomes at 1 uM after 60 mins by LC-MS analysis; assay type: ADME, Macaca mulatta, Microsome; details: rhesus monkey, 1 h
[12] = Cmax in Sprague-Dawley rat at 5 mg/kg, iv administered as single dose by LC-MS/MS analysis; assay type: ADME, organism-based; set-up: dose 5 mg/kg, route intravenous; details: in vivo
How it was run: (§1)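 Male Sprague-Dawley rats received a single dose, iv by tail vein at 5 mg/kg or orally (ig) at 30 mg/kg. Vehicle was a solution of 40% PEG400, 10% castor oil, 5% EtOH and 45% buffered saline. Orbital sinus blood (0.1 mL) was taken into heparinized tubes at 2, 5, 15 and 30 min and at 1, 2, 4, 8 and 24 h, then centrifuged for plasma.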

[13] = Cmax in Sprague-Dawley rat at 30 mg/kg, ig administered as single dose by LC-MS/MS analysis; assay type: ADME, organism-based; set-up: dose 30 mg/kg, route intragastric; details: in vivo, po; how it was run: as §1
[14] = Tmax in Sprague-Dawley rat at 5 mg/kg, iv administered as single dose by LC-MS/MS analysis; assay type: ADME, organism-based; details: in vivo; how it was run: as §1
[15] = Tmax in Sprague-Dawley rat at 30 mg/kg, ig administered as single dose by LC-MS/MS analysis; assay type: ADME, organism-based; details: in vivo, po; how it was run: as §1
[16] = Half life in Sprague-Dawley rat at 5 mg/kg, iv administered as single dose by LC-MS/MS analysis; assay type: ADME, organism-based; details: in vivo; how it was run: as §1
[17] = Half life in Sprague-Dawley rat at 30 mg/kg, ig administered as single dose by LC-MS/MS analysis; assay type: ADME, organism-based; details: in vivo, po; how it was run: as §1
[18] = AUC (0 to t) in Sprague-Dawley rat at 5 mg/kg, iv administered as single dose by LC-MS/MS analysis; assay type: ADME, organism-based; details: in vivo; how it was run: as §1
[19] = AUC (0 to t) in Sprague-Dawley rat at 30 mg/kg, ig administered as single dose by LC-MS/MS analysis; assay type: ADME, organism-based; details: in vivo, po; how it was run: as §1
[20] = AUC (0 to infinity) in Sprague-Dawley rat at 5 mg/kg, iv administered as single dose by LC-MS/MS analysis; assay type: ADME, organism-based; set-up: dose 5 mg/kg, route intravenous, time infinity; details: in vivo; how it was run: as §1
[21] = AUC (0 to infinity) in Sprague-Dawley rat at 30 mg/kg, ig administered as single dose by LC-MS/MS analysis; assay type: ADME, organism-based; set-up: dose 30 mg/kg, route intragastric, time infinity; details: in vivo, po; how it was run: as §1
[22] = MRT in Sprague-Dawley rat at 5 mg/kg, iv administered as single dose by LC-MS/MS analysis; assay type: ADME, organism-based; details: in vivo; how it was run: as §1
[23] = MRT in Sprague-Dawley rat at 30 mg/kg, ig administered as single dose by LC-MS/MS analysis; assay type: ADME, organism-based; details: in vivo, po; how it was run: as §1
[24] = Oral bioavailability in Sprague-Dawley rat at 30 mg/kg administered as single dose by LC-MS/MS analysis; assay type: ADME, organism-based; details: in vivo; how it was run: as §1

Chain of Transitional endoplasmic reticulum ATPase (P55072 whole entry): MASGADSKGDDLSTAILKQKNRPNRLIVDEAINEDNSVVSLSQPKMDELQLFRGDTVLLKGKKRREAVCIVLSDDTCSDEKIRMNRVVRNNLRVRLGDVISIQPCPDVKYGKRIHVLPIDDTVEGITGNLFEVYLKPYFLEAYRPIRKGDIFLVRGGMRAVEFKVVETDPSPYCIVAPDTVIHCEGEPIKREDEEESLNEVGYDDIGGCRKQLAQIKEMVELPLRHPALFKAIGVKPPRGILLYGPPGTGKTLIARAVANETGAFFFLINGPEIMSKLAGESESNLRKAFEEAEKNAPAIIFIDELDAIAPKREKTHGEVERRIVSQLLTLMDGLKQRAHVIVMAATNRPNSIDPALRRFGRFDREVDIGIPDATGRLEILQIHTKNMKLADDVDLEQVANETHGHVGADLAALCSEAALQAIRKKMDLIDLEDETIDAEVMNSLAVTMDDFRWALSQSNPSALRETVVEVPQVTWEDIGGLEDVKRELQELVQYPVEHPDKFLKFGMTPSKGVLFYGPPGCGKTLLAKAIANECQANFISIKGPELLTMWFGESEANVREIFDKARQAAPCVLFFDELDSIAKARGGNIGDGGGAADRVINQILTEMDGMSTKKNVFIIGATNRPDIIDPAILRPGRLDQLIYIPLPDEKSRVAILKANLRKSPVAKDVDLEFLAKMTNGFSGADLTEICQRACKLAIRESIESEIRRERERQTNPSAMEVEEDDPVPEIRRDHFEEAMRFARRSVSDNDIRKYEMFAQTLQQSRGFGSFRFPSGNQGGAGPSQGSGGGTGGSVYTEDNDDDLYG

IC50 ([1]; read-out: IC50): 120 nM
Structure (SMILES): Cc1cc2c(C(N)=O)cccc2n1-c1nc2c(c(NCc3ccccc3)n1)CCCCCC2

IC50 ([1]; read-out: IC50): 922 nM
Structure (SMILES): CC(=O)Nc1cccc2c1ccn2-c1nc2c(c(NCc3ccccc3)n1)COCC2

IC50 [1]: Not Active
Structure (SMILES): NC(=O)c1cccc(Nc2nc3c(c(NCc4ccccc4)n2)COCC3)c1

IC50 ([1]; read-out: IC50): 34.6 nM
IC50 (A549): 2100 nM
Structure (SMILES): Cc1cc2c(NS(=O)(=O)C3CC3)cccc2n1-c1nc2c(c(NCc3ccccc3)n1)COCC2

IC50 ([1]; read-out: IC50): 58.3 nM
IC50 (A549): 4600 nM
Structure (SMILES): C=CC(=O)Nc1cccc2c1cc(C)n2-c1nc2c(c(NCc3ccccc3)n1)COCC2

IC50 ([1]; read-out: IC50): 82.8 nM
IC50 (A549): 2600 nM
Structure (SMILES): Cc1cc2c(C(N)=O)cccc2n1-c1nc2c(c(NCc3ccccc3)n1)CCCCC2

IC50 [1]: Not Active
Structure (SMILES): Cc1cc2c(C(N)=O)cccc2n1-c1nc2c(c(NCC3CC3)n1)COCC2

IC50 ([1]; read-out: IC50): 135 nM
Structure (SMILES): Cc1cc2c(NS(=O)(=O)c3ccccc3)cccc2n1-c1nc2c(c(NCc3ccccc3)n1)COCC2

IC50 ([1]; read-out: IC50): 36.4 nM
IC50 (A549): 1600 nM
half-life at 1 µM [2]: 42.3 min
half-life at 1 µM [3]: 47.8 min
half-life at 1 µM [4]: 16.8 min
half-life at 1 µM [5]: 36.3 min
half-life at 1 µM [6]: 12.3 min
CLint [7]: 29.5 mL/min/kg
CLint [8]: 114 mL/min/kg
CLint [9]: 149 mL/min/kg
CLint [10]: 55 mL/min/kg
CLint [11]: 152 mL/min/kg
Cmax [12]: 3380 ng/mL
Cmax [13]: 191 ng/mL
Tmax [14]: 3 min
Tmax [15]: 160 min
half-life [16]: 218 min
half-life [17]: 274 min
AUC(0-t) [18]: 6950 ng·h/mL
AUC(0-t) [19]: 1770 ng·h/mL
AUC(0-inf) [20]: 7420 ng·h/mL
AUC(0-inf) [21]: 2560 ng·h/mL
MRT [22]: 271 min
MRT [23]: 425 min
bioavailability [24]: 4.2%
Structure (SMILES): Cc1cc2c(NS(C)(=O)=O)cccc2n1-c1nc2c(c(NCc3ccccc3)n1)COCC2

IC50 ([1]; read-out: IC50): 193 nM
Structure (SMILES): Cc1cc2c(C(N)=S)cccc2n1-c1nc2c(c(NCc3ccccc3)n1)COCC2

IC50 [1]: Not Active
Structure (SMILES): C=CC(=O)Nc1cccc2c1cc(C)n2-c1nc2c(c(NCC3CC3)n1)COCC2

IC50 ([1]; read-out: IC50): 387 nM
Structure (SMILES): Cc1cc2c(NC(=O)/C=C/CN(C)C)cccc2n1-c1nc2c(c(NCc3ccccc3)n1)COCC2

IC50 ([1]; read-out: IC50): 129 nM
Structure (SMILES): CC(=O)Nc1cccc2c1cc(C)n2-c1nc2c(c(NCc3ccccc3)n1)COCC2

IC50 ([1]; read-out: IC50): 449 nM
Structure (SMILES): Cc1cc2c(NC(=O)CN3CCCC3)cccc2n1-c1nc2c(c(NCc3ccccc3)n1)COCC2

IC50 [1]: Not Active
Structure (SMILES): Cc1cc2c(C(N)=O)cccc2n1-c1nc2c(c(NCCN3CCOCC3)n1)COCC2

IC50 [1]: Not Active
Structure (SMILES): Cc1cc2c(C(N)=O)cccc2n1-c1nc2c(c(NCc3ccncc3)n1)COCC2

IC50 [1]: Not Active
Structure (SMILES): C=CC(=O)Nc1cccc2c1cc(C)n2-c1nc2c(c(NCc3cccc4ccccc34)n1)COCC2

IC50 ([1]; read-out: IC50): 101 nM
Structure (SMILES): Cc1cc2c(NS(=O)(=O)C(F)(F)F)cccc2n1-c1nc2c(c(NCc3ccccc3)n1)COCC2

IC50 ([1]; read-out: IC50): 5100 nM
Structure (SMILES): C=CC(=O)Nc1cccc2c1cc(C)n2-c1nc2c(c(NCc3ccncc3)n1)COCC2

IC50 ([1]; read-out: IC50): 308 nM
Structure (SMILES): Cc1cc2c(NC(=O)CCl)cccc2n1-c1nc2c(c(NCc3ccccc3)n1)COCC2

IC50 ([1]; read-out: IC50): 161 nM
Structure (SMILES): Cc1cc2c(C(N)=O)cccc2n1-c1nccc(NCc2ccccc2)n1

IC50 ([1]; read-out: IC50): 447 nM
Structure (SMILES): Cc1cc2c(NC(=O)/C=C/c3ccccc3)cccc2n1-c1nc2c(c(NCc3ccccc3)n1)COCC2

Structure (SMILES): Cc1cc2c(C(N)=O)cccc2n1-c1nc2c(c(NCc3ccccc3)n1)COCC2 [CB-5083]
half-life at 1 µM [2]: 25.8 min
half-life at 1 µM [3]: 141 min
half-life at 1 µM [4]: 17 min
half-life at 1 µM [5]: 36.5 min
half-life at 1 µM [6]: 14.7 min
CLint [7]: 48.4 mL/min/kg
CLint [8]: 38.6 mL/min/kg
CLint [9]: 146 mL/min/kg
CLint [10]: 54.7 mL/min/kg
CLint [11]: 127 mL/min/kg
